Experimental data taken from ChEMBL document CHEMBL1124330, “2-O-alkyltyrosine derivatives of 1-deamino-arginine-vasopressin: highly specific and potent antidiuretic agonists” (J Med Chem, 1989).
Where a SMILES comes first, the peptide text is derived from it.

Tests used:
Rattus norvegicus [1] = species on record: Rattus norvegicus; experiment: In vitro anti-oxytocic activity on isolated estrogen treated rat uteri with 0.5 mM Mg+2; Agonist; assay type: functional
Summary of the method: (§1)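 Uteri isolated from estrogen-treated female rats, suspended in medium containing either no Mg2+ or 0.5 mM Mg2+. Agonism estimated by the Holton method. Antagonistic pA2 values determined as described by Schild.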

Rattus norvegicus [2] = species on record: Rattus norvegicus; experiment: Compound was tested for its antidiuretic activity; assay type: functional, Urine
Rattus norvegicus [3] = experiment: Dose that reduces the response seen with 2x units of agonist to equal the response seen with 1x unit of agonist administered before antagonist; assay type: functional
Summary of the method: (§2)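 Vasopressor assay in urethane-anesthetized, phenoxybenzamine-treated rats, given by intravenous injection. Effective dose in nmol/kg is the antagonist dose that cuts the response to 2x units of agonist down to the response to 1x unit given before antagonist. USP posterior pituitary reference standard.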

Rattus norvegicus [4] = species on record: Rattus norvegicus; experiment: In vitro anti-oxytocic activity on isolated estrogen treated rat uteri without Mg+2; Agonist; assay type: functional; summary of the method: as §1
[5] = Ratio of antidiuretic to vasopressor agonistic activity; assay type: functional, Urine
Summary of the method: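 Quotient of antidiuretic to vasopressor agonist potency. Each potency was measured by intravenous injection against the USP posterior pituitary standard: antidiuresis in ethanol-anesthetized, water-loaded rats, and pressor response in phenoxybenzamine-treated, urethane-anesthetized rats.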

Rattus norvegicus [6] = species on record: Rattus norvegicus; experiment: In vitro anti-oxytocic activity on isolated estrogen treated rat uteri with Mg+2; assay type: functional; conditions: read-out: pA2 (converted); summary of the method: as §1
Rattus norvegicus [7] = species on record: Rattus norvegicus; experiment: In vitro anti-oxytocic activity on isolated estrogen treated rat uteri with 0.5 mM Mg+2; assay type: functional; conditions: read-out: pA2 (converted); summary of the method: as §1
Rattus norvegicus [8] = species on record: Rattus norvegicus; experiment: In vitro anti-oxytocic activity on isolated estrogen treated rat uteri without Mg+2; assay type: functional; conditions: read-out: pA2 (converted); summary of the method: as §1
Rattus norvegicus [9] = species on record: Rattus norvegicus; experiment: Binding affinity was determined; assay type: functional, organism-based; conditions: read-out: pA2 (converted)
Rattus norvegicus [10] = species on record: Rattus norvegicus; experiment: In vitro oxytocic activity on isolated estrogen treated rat uteri with 0.5 mM Mg+2
Rattus norvegicus [11] = species on record: Rattus norvegicus; experiment: Anti vasopressor activity was determined; assay type: functional, organism-based; conditions: read-out: pA2 (converted); summary of the method: as §2

Row | Compound | Activity (Rattus norvegicus [2]) | ED (Rattus norvegicus [3]) | Kb (Rattus norvegicus [7]) | Kb (Rattus norvegicus [8]) | Kb (Rattus norvegicus [9]) | further results
1 | CC(C)[C@@H]1NC(=O)[C@H](Cc2ccccc2)NC(=O)[C@H](Cc2ccc(O)cc2)NC(=O)CCSSC[C@@H](C(=O)N2CCC[C@H]2C(=O)N[C@H](CCCNC(=N)N)C(=O)NCC(N)=O)NC(=O)[C@H](CC(N)=O)NC1=O (HELM PEPTIDE1{[O=C(CCS[*:3])[*:2]].Y.F.V.N.C.P.[dR].G.[am]}$PEPTIDE1,PEPTIDE1,1:R3-6:R3$$$V2.0) | 1230 units/mg | 7.2 nM/kg | – | – | – | agonist potency (Rattus norvegicus [1]): 3 units/mg; agonist potency (Rattus norvegicus [4]): 8 units/mg
2 | COc1ccc(C[C@@H]2NC(=O)CCSSC[C@@H](C(=O)N3CCC[C@H]3C(=O)N[C@@H](CCCN=C(N)N)C(=O)NCC(N)=O)NC(=O)[C@H](CC(N)=O)NC(=O)[C@H](CCC(N)=O)NC(=O)[C@H](Cc3ccccc3)NC2=O)cc1 | 830 units/mg | – | – | – | – | Ratio [5]: 202
3 | CCOc1ccc(C[C@@H]2NC(=O)CCSSC[C@@H](C(=O)N3CCC[C@H]3C(=O)N[C@@H](CCCN=C(N)N)C(=O)NCC(N)=O)NC(=O)[C@H](CC(N)=O)NC(=O)[C@H](C(C)C)NC(=O)[C@H](Cc3ccccc3)NC2=O)cc1 [listing 1 of 2 here] | 187 units/mg | 1.9 nM/kg | – | – | – | –
4 | COc1ccc(C[C@@H]2NC(=O)CCSSC[C@@H](C(=O)N3CCC[C@H]3C(=O)N[C@H](CCCN=C(N)N)C(=O)NCC(N)=O)NC(=O)[C@H](CC(N)=O)NC(=O)[C@H](C(C)C)NC(=O)[C@H](Cc3ccccc3)NC2=O)cc1 [listing 1 of 2 here] | 1740 units/mg | 8.4 nM/kg | – | – | – | –
5 | COc1ccc(C[C@@H]2NC(=O)CCSSC[C@@H](C(=O)N3CCC[C@H]3C(=O)N[C@H](CCCN=C(N)N)C(=O)NCC(N)=O)NC(=O)[C@H](CC(N)=O)NC(=O)[C@H](C(C)C)NC(=O)[C@H](Cc3ccccc3)NC2=O)cc1 [listing 2 of 2 here] | – | – | 9.55 nM | 17 nM | 97.7 nM | Kb (Rattus norvegicus [6]): 9.55 nM
6 | N=C(N)NCCC[C@@H](NC(=O)[C@@H]1CCCN1C(=O)[C@@H]1CSSCCC(=O)N[C@@H](Cc2ccc(O)cc2)C(=O)N[C@@H](Cc2ccccc2)C(=O)N[C@@H](CCC(N)=O)C(=O)N[C@@H](CC(N)=O)C(=O)N1)C(=O)NCC(N)=O (stereo in doubt; form 2) [DESMOPRESSIN] | 1200 units/mg | – | – | – | – | Ratio [5]: 3037; agonist potency (Rattus norvegicus [1]): 2.9 units/mg; agonist potency (Rattus norvegicus [4]): 1.5 units/mg
7 | COc1ccc(C[C@@H]2NC(=O)CCSSC[C@@H](C(=O)N3CCC[C@H]3C(=O)N[C@H](CCCN=C(N)N)C(=O)NCC(N)=O)NC(=O)[C@H](CC(N)=O)NC(=O)[C@H](CCC(N)=O)NC(=O)[C@H](Cc3ccccc3)NC2=O)cc1 [listing 1 of 2 here] | 236 units/mg | 9.8 nM/kg | – | – | – | –
8 | CCOc1ccc(C[C@@H]2NC(=O)CCSSC[C@@H](C(=O)N3CCC[C@H]3C(=O)N[C@H](CCCN=C(N)N)C(=O)NCC(N)=O)NC(=O)[C@H](CC(N)=O)NC(=O)[C@H](CCC(N)=O)NC(=O)[C@H](Cc3ccccc3)NC2=O)cc1 [listing 1 of 2 here] | 30 units/mg | 8.8 nM/kg | – | – | – | –
9 | COc1ccc(C[C@@H]2NC(=O)CCSSC[C@@H](C(=O)N3CCC[C@H]3C(=O)N[C@@H](CCCN=C(N)N)C(=O)NCC(N)=O)NC(=O)[C@H](CC(N)=O)NC(=O)[C@H](C(C)C)NC(=O)[C@H](Cc3ccccc3)NC2=O)cc1 [listing 1 of 2 here] | – | – | 19.5 nM | 11.7 nM | 55 nM | –
10 | CC(C)[C@@H]1NC(=O)[C@H](Cc2ccccc2)NC(=O)[C@H](Cc2ccc(O)cc2)NC(=O)CCSSC[C@@H](C(=O)N2CCC[C@H]2C(=O)N[C@@H](CCCN=C(N)N)C(=O)NCC(N)=O)NC(=O)[C@H](CC(N)=O)NC1=O (HELM PEPTIDE1{[O=C(CCS[*:3])[*:2]].Y.F.V.N.C.P.R.G.[am]}$PEPTIDE1,PEPTIDE1,1:R3-6:R3$$$V2.0) | 1150 units/mg | – | – | – | – | Ratio [5]: 225; agonist potency (Rattus norvegicus [1]): 26 units/mg; agonist potency (Rattus norvegicus [4]): 31 units/mg
11 | CCOc1ccc(C[C@@H]2NC(=O)CCSSC[C@@H](C(=O)N3CCC[C@H]3C(=O)N[C@@H](CCCN=C(N)N)C(=O)NCC(N)=O)NC(=O)[C@H](CC(N)=O)NC(=O)[C@H](C(C)C)NC(=O)[C@H](Cc3ccccc3)NC2=O)cc1 [listing 2 of 2 here] | – | – | 22.9 nM | 12.6 nM | 28.8 nM | –
12 | CCOc1ccc(C[C@@H]2NC(=O)CCSSC[C@@H](C(=O)N3CCC[C@H]3C(=O)N[C@@H](CCCN=C(N)N)C(=O)NCC(N)=O)NC(=O)[C@H](CC(N)=O)NC(=O)[C@H](CCC(N)=O)NC(=O)[C@H](Cc3ccccc3)NC2=O)cc1 [listing 1 of 2 here] | – | – | 39.8 nM | 42.7 nM | 126 nM | –
13 | CCOc1ccc(C[C@@H]2NC(=O)CCSSC[C@@H](C(=O)N3CCC[C@H]3C(=O)N[C@H](CCCN=C(N)N)C(=O)NCC(N)=O)NC(=O)[C@H](CC(N)=O)NC(=O)[C@H](CCC(N)=O)NC(=O)[C@H](Cc3ccccc3)NC2=O)cc1 [listing 2 of 2 here] | – | – | 89.1 nM | 52.5 nM | 129 nM | –
14 | COc1ccc(C[C@@H]2NC(=O)CCSSC[C@@H](C(=O)N3CCC[C@H]3C(=O)N[C@@H](CCCN=C(N)N)C(=O)NCC(N)=O)NC(=O)[C@H](CC(N)=O)NC(=O)[C@H](C(C)C)NC(=O)[C@H](Cc3ccccc3)NC2=O)cc1 [listing 2 of 2 here] | 789 units/mg | 3.7 nM/kg | – | – | – | –
15 | N=C(N)NCCC[C@@H](NC(=O)[C@@H]1CCCN1C(=O)[C@@H]1CSSCCC(=O)N[C@@H](Cc2ccc(O)cc2)C(=O)N[C@@H](Cc2ccccc2)C(=O)N[C@@H](CCC(N)=O)C(=O)N[C@@H](CC(N)=O)C(=O)N1)C(=O)NCC(N)=O (stereo in doubt; form 1) [DESMOPRESSIN] | 1740 units/mg | – | – | – | – | Ratio [5]: 5; agonist potency (Rattus norvegicus [4]): 54 units/mg; agonist potency (Rattus norvegicus [10]): 167 units/mg
16 | COc1ccc(C[C@@H]2NC(=O)CCSSC[C@@H](C(=O)N3CCC[C@H]3C(=O)N[C@H](CCCN=C(N)N)C(=O)NCC(N)=O)NC(=O)[C@H](CC(N)=O)NC(=O)[C@H](CCC(N)=O)NC(=O)[C@H](Cc3ccccc3)NC2=O)cc1 [listing 2 of 2 here] | – | – | 39.8 nM | 11.7 nM | – | Kb (Rattus norvegicus [11]): 107 nM
17 | CCOc1ccc(C[C@@H]2NC(=O)CCSSC[C@@H](C(=O)N3CCC[C@H]3C(=O)N[C@H](CCCN=C(N)N)C(=O)NCC(N)=O)NC(=O)[C@H](CC(N)=O)NC(=O)[C@H](C(C)C)NC(=O)[C@H](Cc3ccccc3)NC2=O)cc1 [listing 1 of 2 here] | – | – | 22.9 nM | 28.2 nM | 85.1 nM | –
18 | CCOc1ccc(C[C@@H]2NC(=O)CCSSC[C@@H](C(=O)N3CCC[C@H]3C(=O)N[C@@H](CCCN=C(N)N)C(=O)NCC(N)=O)NC(=O)[C@H](CC(N)=O)NC(=O)[C@H](CCC(N)=O)NC(=O)[C@H](Cc3ccccc3)NC2=O)cc1 [listing 2 of 2 here] | 242 units/mg | 11 nM/kg | – | – | – | –
19 | CCOc1ccc(C[C@@H]2NC(=O)CCSSC[C@@H](C(=O)N3CCC[C@H]3C(=O)N[C@H](CCCN=C(N)N)C(=O)NCC(N)=O)NC(=O)[C@H](CC(N)=O)NC(=O)[C@H](C(C)C)NC(=O)[C@H](Cc3ccccc3)NC2=O)cc1 [listing 2 of 2 here] | 132 units/mg | 6.3 nM/kg | – | – | – | –
